Experimental data of several laboratories.
Protocols differ between the studies behind these lines.
Target: Myotonin-protein kinase (DMPK, Homo sapiens, UniProt Q09013)
Residues used in one study (Q09013 1-629): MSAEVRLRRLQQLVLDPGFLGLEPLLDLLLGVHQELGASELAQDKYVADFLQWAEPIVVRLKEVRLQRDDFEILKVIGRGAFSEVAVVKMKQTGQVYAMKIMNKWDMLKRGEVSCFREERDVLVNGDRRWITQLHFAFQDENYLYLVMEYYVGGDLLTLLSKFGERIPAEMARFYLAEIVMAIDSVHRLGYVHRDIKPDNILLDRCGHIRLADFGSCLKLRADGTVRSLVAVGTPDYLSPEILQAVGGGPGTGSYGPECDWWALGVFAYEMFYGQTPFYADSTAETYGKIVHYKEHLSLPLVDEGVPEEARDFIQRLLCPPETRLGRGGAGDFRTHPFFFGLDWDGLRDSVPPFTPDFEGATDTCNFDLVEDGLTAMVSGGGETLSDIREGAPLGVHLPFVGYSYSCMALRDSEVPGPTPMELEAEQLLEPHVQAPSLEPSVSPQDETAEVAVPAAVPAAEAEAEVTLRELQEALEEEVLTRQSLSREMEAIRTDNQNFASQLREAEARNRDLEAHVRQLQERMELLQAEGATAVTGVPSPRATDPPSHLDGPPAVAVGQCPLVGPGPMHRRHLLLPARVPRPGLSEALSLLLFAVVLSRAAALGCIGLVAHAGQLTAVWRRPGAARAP

CCCS(=O)(=O)Nc1ccc(F)c(C(=O)c2c[nH]c3ncc(-c4ccc(Cl)cc4)cc23)c1F — inhibition (enzyme activity, inhibitor; 1 µM): < 10%
Cc1cc(NC(=O)c2cccc3cc(-c4cccc5[nH]nc(N)c45)ccc23)ccc1F — activity vs control (enzyme activity, inhibitor; 0.1 µM): 99%
O=C1Nc2ccc(Cl)cc2C1=Cc1cc(Cl)c(O)c(Cl)c1 — remaining signal (cell-free assay; 0.5 µM): 112%
Cn1c2c(c3ccc(Cl)c(Cl)c31)C(C#N)C1(CCCC1)NC2=O (stereo not shown) — ΔTm (thermal stability, DSF; 10 µM): -0.2 °C
CCOc1cc(-c2nncn2C)ccc1Nc1ncc2cc(C)nc(NCC(C)(C)C)c2n1 — inhibition (cell-free assay, TR-FRET; 1 µM): ≤ 15%
Cc1ccc(Nc2nccc(N(C)c3ccc4c(C)n(C)nc4c3)n2)cc1S(N)(=O)=O — inhibition (enzyme activity, inhibitor; 10 µM): -12%
Cn1c2c(c3ccccc31)C(C#N)C(C)(C)NC2=O (stereo not shown) — ΔTm (thermal stability, DSF; 10 µM): -0.3 °C
Cc1cnc(NC2CCOCC2)nc1-n1cnc(C(=O)NC(CN)c2cc(F)cc(Cl)c2)c1 (stereo not shown) — remaining activity (enzyme activity, inhibitor, radiometric; 1 µM): 95%
CC(C)(O)[C@H]1CC[C@H](Nc2ccc3ncc(-c4cccc(C(F)(F)F)c4)n3n2)CC1 — remaining activity (enzyme activity, inhibitor; 1 µM): 97.5%
CO[C@H]1CC[C@H](CNc2ccc(S(=O)(=O)NC(=O)c3ccc(N4CCN(CC5=C(c6ccc(Cl)cc6)CC(C)(C)CC5)CC4)cc3Oc3cnc4[nH]ccc4c3)cc2[N+](=O)[O-])CC1 — remaining binding (cell-free assay, competition with immobilised ligand; 1 µM): 91%
O=C1NC(=O)c2cc(Nc3ccc(F)cc3)c(Nc3ccc(F)cc3)cc21 — remaining signal (cell-free assay; 0.5 µM): 108%
CCN(CC)c1ccc(C2=NNC(=O)CC2C)cc1[N+](=O)[O-] (stereo not shown) — remaining activity (enzyme activity, inhibitor; 10 µM): 91%
C[C@H](c1ccnc(Nc2nc3ccc(-c4cc(N(C)C)ncn4)cc3[nH]2)c1)N1CCN(C(=O)CC(F)(F)F)CC1 — remaining binding (cell-free assay, competition with immobilised ligand; 0.1 µM): 100%
Cn1c2c(Cl)c(Cl)ccc2c2cn[nH]c(=O)c21 — ΔTm (thermal stability, DSF; 10 µM): 0.4 °C
O=C(Nc1cnn(-c2csc(C(=O)NC3COC3)c2)c1)Nc1c(F)cccc1Cl — remaining activity (enzyme activity, inhibitor; 5 µM): 110%
CNC(=O)c1cc(Oc2ccc(NC(=O)Nc3ccc(Cl)c(C(F)(F)F)c3)cc2)ccn1 — inhibition (enzyme activity, inhibitor; 0.3 µM): -9%
CN(C)c1ncnc(-c2ccc3nc(Nc4cc(CN5CCN(C(=O)CC(F)(F)F)CC5)ccn4)[nH]c3c2)c1Cl — remaining binding (cell-free assay, competition with immobilised ligand; 1 µM): 91%
CCCOc1ccc(OC)c(F)c1C(=O)c1ccc(C(=O)N[C@@H]2CNC[C@H]2NC(=O)c2ccc3[nH]ncc3c2)cc1 — remaining activity (enzyme activity, inhibitor; 10 µM): 93%
O=C(O)[C@H]1[C@H](Cn2nnc3ccccc3c2=O)CC[C@@H]1C(=O)c1ccc(OCCC2CCOCC2)cc1 — remaining binding (cell-free assay, competition with immobilised ligand; 1 µM): 83%
CC(C)(C)c1nc(-c2cccc(NS(=O)(=O)c3c(F)cccc3F)c2F)c(-c2ccnc(N)n2)s1 — remaining activity (enzyme activity, inhibitor, radiometric; 1 µM): 103%
COc1ccc2cc(OCC3(C(=O)O)CN(C(=O)c4ccc(F)cc4)C3)ccc2c1 — remaining binding (cell-free assay, competition with immobilised ligand; 1 µM): 76%
Cn1c2c(Cl)c(Cl)ccc2c2cc[nH]c(=O)c21 — ΔTm (thermal stability, DSF; 10 µM): 0 °C
CC(=O)N1CCC(c2ccc(C(=O)NC(=N)N)cc2C(F)(F)F)CC1 — remaining binding (cell-free assay, competition with immobilised ligand; 1 µM): 100%
Cn1c2c(Cl)c(Cl)ccc2c2cc(N)[nH]c(=O)c21 — ΔTm (thermal stability, DSF; 10 µM): 0.1 °C
O=C(NCc1ncc(C(F)(F)F)cc1Cl)c1ccc2c(c1)C1(CCS(=O)(=O)CC1)[C@@H](C1CC1)N2S(=O)(=O)c1ccc(F)cc1 — remaining binding (cell-free assay, competition with immobilised ligand; 1 µM): 86%
CCN(CC)CCNC(=O)c1c(C)[nH]c(/C=C2\C(=O)Nc3ccc(F)cc32)c1C — inhibition (enzyme activity, inhibitor; 0.3 µM): -8%
CN(C)C(=O)Cn1cc(-c2nc([C@@](C)(c3ccc(-c4cnc(N)nc4)cc3)C3CC3)no2)cn1 — remaining binding (cell-free assay, competition with immobilised ligand; 1 µM): 100%
CC1(C)NC(=O)c2[nH]c3c(Cl)c(Cl)ccc3c2C1C#N (stereo not shown) — ΔTm (thermal stability, DSF; 10 µM): 1 °C
